According to ChEMBL document CHEMBL4732199, “Potent and orally bioavailable CDK8 inhibitors: Design, synthesis, structure-activity relationship analysis and biological evaluation” (Eur J Med Chem, 2021):
Calls of active or inactive are those of the source. The rule behind the calls is not given here.

What was measured:
[1] = target: CDK8/Cyclin C (Homo sapiens, UniProt P49336); assay: Inhibition of CDK8/cyclin C (unknown origin) using RBER-IRStide as substrate incubated for 60 mins in presence of [gamma33P]ATP by scintillation counting method; format: protein-complex assay
[2] = tested on: MV4-11; assay: Growth inhibition of human MV4-11 cells after 72 hrs by resazurin staining based assay; format: functional
Outline: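 MV4-11 leukaemia cells grown in medium with 10% FBS at 37 °C, 5% CO2. Growth was read by a 72-h resazurin viability assay. GI50 was obtained by nonlinear regression and reported as mean ± standard deviation of at least two replicates.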

[3] = target: CDK18/Cyclin Y (Homo sapiens) (UniProt Q07002+Q8ND76); assay: Inhibition of CDK18/Cyclin Y (unknown origin) at 1 uM; format: protein-complex assay
Outline: (§1)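 Residual activity of each kinase with compound at 1 µM, measured in a contracted radioisotope-based kinase profiling assay and expressed as % kinase activity remaining.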

[4] = target: CDK17/Cyclin-Y (Homo sapiens) (UniProt Q00537+Q8ND76); assay: Inhibition of CDK17/Cyclin Y (unknown origin) at 1 uM; format: protein-complex assay; outline: as §1
[5] = target: Cyclin-Y/Cyclin-dependent kinase 16 (Homo sapiens) (UniProt Q00536+Q8ND76); assay: Inhibition of CDK16/Cyclin Y (unknown origin) at 1 uM; format: protein-complex assay; outline: as §1
[6] = target: Cyclin-dependent kinase 14/Cyclin-Y (Homo sapiens) (UniProt O94921+Q8ND76); assay: Inhibition of CDK14/Cyclin Y (unknown origin) at 1 uM; format: protein-complex assay; outline: as §1
[7] = target: CDK9/cyclin T1 (Homo sapiens) (UniProt O60563+P50750); assay: Inhibition of CDK9/Cyclin T1 (unknown origin) at 1 uM relative to control; format: protein-complex assay; outline: as §1
[8] = target: CDK7/Cyclin H/MNAT1 (Homo sapiens) (UniProt P51946+P50613+P51948); assay: Inhibition of CDK7/cyclin H/MNAT1 (unknown origin) at 1 uM; format: protein-complex assay; outline: as §1
[9] = target: CDK6/cyclin D3 (Homo sapiens) (UniProt P30281+Q00534); assay: Inhibition of CDK6/cyclin-D3 (unknown origin) at 1 uM; format: protein-complex assay; outline: as §1
[10] = target: T1, Cyclin-dependent kinase 5/CDK5 activator 1 (Homo sapiens) (UniProt Q00535+Q15078); assay: Inhibition of CDK5/p35 (unknown origin) at 1 uM; format: protein-complex assay; outline: as §1
[11] = target: T1, Cyclin-dependent kinase 5/CDK5 activator 1 (Homo sapiens); assay: Inhibition of CDK5/p25 (unknown origin) at 1 uM; format: protein-complex assay; outline: as §1
[12] = target: Cyclin-dependent kinase 4/cyclin D1 (Homo sapiens) (UniProt P11802+P24385); assay: Inhibition of CDK4/cyclin-D1 (unknown origin) at 1 uM; format: protein-complex assay; outline: as §1
[13] = target: CDK3/Cyclin E (Homo sapiens) (UniProt P24864+Q00526); assay: Inhibition of CDK3/cyclin-E (unknown origin) at 1 uM; format: protein-complex assay; outline: as §1
[14] = target: CDK2/Cyclin A2 (Homo sapiens) (UniProt P24941+P20248); assay: Inhibition of CDK2/cyclin-A (unknown origin) at 1 uM; format: protein-complex assay; outline: as §1
[15] = target: Cyclin-dependent kinase 1/cyclin B1 (Homo sapiens) (UniProt P06493+P14635); assay: Inhibition of CDK1/cyclin-B (unknown origin) at 1 uM relative to control; format: protein-complex assay; outline: as §1
[16] = tested on: Glycogen synthase kinase-3 alpha (Homo sapiens), P49840 [UNDEFINED MUTATION]; assay: Inhibition of human GSKalpha S449A mutant (2 to 3nd residues) at 1 uM using YRRAAVPPSPSLSRHSSPHQS(p) EDEEE as substrate incubated for 40 mins in presence of [gamma-33P]-ATP by scintillation counting method relative to control
Outline: (§2)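 Single-point screen of residual kinase activity (%) at 1 µM compound. Run as a contract radiometric [γ-33P]-ATP kinase assay, either the KinaseProfiler service or the HotSpot assay. ATP was set at the experimentally determined Km(ATP) of each kinase.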

[17] = tested on: Glycogen synthase kinase-3 beta (Homo sapiens), P49841 [UNDEFINED MUTATION]; assay: Inhibition of human GSKbeta H350L mutant (2 to 3nd residues) at 1 uM using YRRAAVPPSPSLSRHSSPHQS(p) EDEEE as substrate incubated for 40 mins in presence of [gamma-33P]-ATP by scintillation counting method relative to control; outline: as §2
[18] = target: T2, Protein kinase C theta type (Homo sapiens, UniProt Q04759); assay: Inhibition of human full length PKCtheta at 1 uM using histone H1 as substrate incubated for 40 mins in presence of [gamma-33P]-ATP by scintillation counting method relative to control; outline: as §2
Target sequence in this assay (Q04759 whole entry, looked up): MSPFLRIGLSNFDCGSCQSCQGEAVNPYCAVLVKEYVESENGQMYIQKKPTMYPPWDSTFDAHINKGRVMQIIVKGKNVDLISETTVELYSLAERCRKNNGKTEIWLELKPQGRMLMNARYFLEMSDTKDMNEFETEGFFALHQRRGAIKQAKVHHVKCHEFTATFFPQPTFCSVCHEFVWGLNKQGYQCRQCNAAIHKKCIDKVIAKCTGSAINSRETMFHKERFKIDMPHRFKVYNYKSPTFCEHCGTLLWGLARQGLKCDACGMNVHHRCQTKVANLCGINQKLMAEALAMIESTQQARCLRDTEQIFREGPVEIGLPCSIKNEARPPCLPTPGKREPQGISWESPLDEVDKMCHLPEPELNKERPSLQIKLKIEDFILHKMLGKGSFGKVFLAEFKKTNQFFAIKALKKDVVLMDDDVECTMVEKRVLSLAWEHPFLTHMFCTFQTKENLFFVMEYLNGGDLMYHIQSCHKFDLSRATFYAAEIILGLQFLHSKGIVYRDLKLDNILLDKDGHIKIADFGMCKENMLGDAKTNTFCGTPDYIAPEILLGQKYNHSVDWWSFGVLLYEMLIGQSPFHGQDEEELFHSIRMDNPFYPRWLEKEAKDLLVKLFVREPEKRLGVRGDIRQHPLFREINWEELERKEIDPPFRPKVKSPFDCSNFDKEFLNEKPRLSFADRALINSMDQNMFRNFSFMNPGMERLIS

[19] = target: Glycogen synthase kinase-3 alpha (Homo sapiens, UniProt P49840); assay: Inhibition of human GSKalpha S449A mutant (2 to 3nd residues) using YRRAAVPPSPSLSRHSSPHQS(p) EDEEE as substrate incubated for 40 mins in presence of [gamma-33P]-ATP by scintillation counting method
Outline: (§3)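 Outsourced radioisotope (HotSpot) kinase assay run by a contract lab, with ATP at the kinase's Km(ATP). The IC50 was converted to an apparent Ki by the Cheng-Prusoff equation, Ki = IC50/(1+[ATP]/Km(ATP)), using the experimentally determined Km(ATP).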

[20] = target: Glycogen synthase kinase-3 beta (Homo sapiens, UniProt P49841); assay: Inhibition of human GSKbeta H350L mutant (2 to 3nd residues) using YRRAAVPPSPSLSRHSSPHQS(p) EDEEE as substrate incubated for 40 mins in presence of [gamma-33P]-ATP by scintillation counting method; outline: as §3
[21] = target: T2, Protein kinase C theta type; assay: Inhibition of human full length PKCtheta using histone H1 as substrate incubated for 40 mins in presence of [gamma-33P]-ATP by scintillation counting method
Outline: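 IC50 measured in a contracted radiometric kinase assay with ATP at the experimentally determined Km(ATP) of each kinase. Apparent Ki was derived by Cheng-Prusoff: Ki = IC50/(1+[ATP]/Km(ATP)).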
Target sequence in this assay (Q04759 whole entry): as the sequence (Q04759 whole entry, looked up) above

[22] = tested on: MOLM-13; assay: Growth inhibition human MOLM-13 cells after 72 hrs by resazurin or MTT assay; format: functional
Outline: (§4)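 Tumour cell lines kept in RPMI-1640, DMEM or MEM with 10% FBS at 37 °C, 5% CO2, mycoplasma-free. Exposure lasted 72 h. Viability was read by MTT for adherent solid-tumour lines and by resazurin for suspension leukaemia lines. GI50 came from nonlinear regression, given as mean ± standard deviation of at least two replicates unless stated otherwise.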

[23] = tested on: U-937; assay: Growth inhibition human U-937 cells after 72 hrs by resazurin or MTT assay; format: functional; outline: as §4
[24] = tested on: COLO 205; assay: Growth inhibition human COLO 205 cells after 72 hrs by resazurin or MTT assay; format: functional; outline: as §4
[25] = tested on: HCT-116; assay: Growth inhibition human HCT-116 cells after 72 hrs by resazurin or MTT assay; format: functional; outline: as §4
[26] = tested on: HT-29; assay: Growth inhibition human HT-29 cells after 72 hrs by resazurin or MTT assay; format: functional; outline: as §4
[27] = tested on: PANC-1; assay: Growth inhibition human PANC-1 cells after 72 hrs by resazurin or MTT assay; format: functional; outline: as §4
[28] = tested on: A2780; assay: Growth inhibition human A2780 cells after 72 hrs by resazurin or MTT assay; format: functional; outline: as §4
[29] = tested on: MCF7; assay: Growth inhibition human MCF7 cells after 72 hrs by resazurin or MTT assay; format: functional; outline: as §4
[30] = tested on: MDA-MB-231; assay: Growth inhibition human MDA-MB-231 cells after 72 hrs by resazurin or MTT assay; format: functional; outline: as §4
[31] = tested on: MDA-MB-453; assay: Growth inhibition human MDA-MB-453 cells after 72 hrs by resazurin or MTT assay; format: functional; outline: as §4
[32] = Growth inhibition human WI38 cells after 72 hrs by resazurin or MTT assay; format: cell-based; conditions: WI-38 cells
[33] = Inhibition of CYP4501A in human liver microsomes using ethoxyresorufin O-deethylation as substrate by LC-MS/MS analysis
[34] = tested on: T47D; assay: Growth inhibition human T47D cells after 72 hrs by resazurin or MTT assay; format: functional; outline: as §4

Chain of CDK8/Cyclin C (P49336 whole entry): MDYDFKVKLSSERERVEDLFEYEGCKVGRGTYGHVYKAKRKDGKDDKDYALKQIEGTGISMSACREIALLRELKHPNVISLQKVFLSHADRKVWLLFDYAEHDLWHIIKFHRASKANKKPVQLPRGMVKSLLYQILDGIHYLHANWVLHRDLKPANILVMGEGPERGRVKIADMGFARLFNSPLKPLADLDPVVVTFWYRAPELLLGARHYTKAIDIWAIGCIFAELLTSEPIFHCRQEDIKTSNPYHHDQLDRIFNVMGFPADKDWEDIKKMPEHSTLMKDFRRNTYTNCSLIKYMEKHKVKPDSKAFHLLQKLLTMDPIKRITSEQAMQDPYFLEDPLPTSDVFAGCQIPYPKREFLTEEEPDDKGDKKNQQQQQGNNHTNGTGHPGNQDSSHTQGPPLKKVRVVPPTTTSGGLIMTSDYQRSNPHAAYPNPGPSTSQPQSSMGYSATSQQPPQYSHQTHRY
Chain of CDK8/Cyclin C (P24863 whole entry, further chain): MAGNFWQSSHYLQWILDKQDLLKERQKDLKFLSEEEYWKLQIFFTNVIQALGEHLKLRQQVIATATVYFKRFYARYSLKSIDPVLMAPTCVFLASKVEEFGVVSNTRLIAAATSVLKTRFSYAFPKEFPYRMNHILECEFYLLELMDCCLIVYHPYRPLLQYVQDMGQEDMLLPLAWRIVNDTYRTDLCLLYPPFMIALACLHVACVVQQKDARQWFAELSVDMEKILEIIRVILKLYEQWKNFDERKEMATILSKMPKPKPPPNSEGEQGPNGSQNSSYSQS
T1 sequence (Q00535 whole entry): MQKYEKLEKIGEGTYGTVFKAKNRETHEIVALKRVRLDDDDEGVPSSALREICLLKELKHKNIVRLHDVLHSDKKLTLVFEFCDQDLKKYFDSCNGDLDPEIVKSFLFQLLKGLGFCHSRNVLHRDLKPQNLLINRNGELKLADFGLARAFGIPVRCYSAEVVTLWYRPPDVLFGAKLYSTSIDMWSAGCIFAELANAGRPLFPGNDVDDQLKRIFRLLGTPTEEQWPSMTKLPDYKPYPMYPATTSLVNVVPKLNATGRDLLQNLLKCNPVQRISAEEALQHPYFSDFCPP
T1 sequence (Q15078 99-307 partner limits assumed): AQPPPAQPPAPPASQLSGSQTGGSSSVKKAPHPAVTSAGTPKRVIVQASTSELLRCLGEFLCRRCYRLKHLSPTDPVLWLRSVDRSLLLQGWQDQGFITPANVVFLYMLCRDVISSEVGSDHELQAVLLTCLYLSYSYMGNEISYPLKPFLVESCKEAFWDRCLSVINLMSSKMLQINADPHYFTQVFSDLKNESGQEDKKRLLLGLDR
Chain of CDK17/Cyclin-Y (Homo sapiens) (Q00537 whole entry): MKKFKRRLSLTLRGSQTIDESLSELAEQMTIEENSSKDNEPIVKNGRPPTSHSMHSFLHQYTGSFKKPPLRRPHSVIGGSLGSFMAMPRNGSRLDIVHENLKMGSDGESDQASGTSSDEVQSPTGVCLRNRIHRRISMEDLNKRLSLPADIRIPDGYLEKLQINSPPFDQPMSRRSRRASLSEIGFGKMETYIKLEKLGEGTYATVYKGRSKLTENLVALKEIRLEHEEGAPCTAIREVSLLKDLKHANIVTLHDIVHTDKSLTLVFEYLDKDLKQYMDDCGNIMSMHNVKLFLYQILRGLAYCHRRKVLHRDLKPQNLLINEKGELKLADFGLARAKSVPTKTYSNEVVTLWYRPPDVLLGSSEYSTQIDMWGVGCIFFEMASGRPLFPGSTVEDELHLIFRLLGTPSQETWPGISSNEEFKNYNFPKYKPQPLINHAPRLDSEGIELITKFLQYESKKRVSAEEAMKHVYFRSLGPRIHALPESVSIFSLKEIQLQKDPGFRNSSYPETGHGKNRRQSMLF
Chain of CDK17/Cyclin-Y (Homo sapiens) (Q8ND76 2-341 partner limits assumed): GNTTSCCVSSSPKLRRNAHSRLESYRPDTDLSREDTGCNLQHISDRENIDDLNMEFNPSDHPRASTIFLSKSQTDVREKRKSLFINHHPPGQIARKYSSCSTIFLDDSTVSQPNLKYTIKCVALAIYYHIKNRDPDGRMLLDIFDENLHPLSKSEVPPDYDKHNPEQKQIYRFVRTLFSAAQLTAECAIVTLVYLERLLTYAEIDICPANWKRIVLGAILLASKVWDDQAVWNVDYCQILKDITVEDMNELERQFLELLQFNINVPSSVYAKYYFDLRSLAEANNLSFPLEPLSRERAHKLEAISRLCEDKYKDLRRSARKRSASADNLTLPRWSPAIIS
Chain of Cyclin-dependent kinase 1/cyclin B1 (Homo sapiens) (P06493 whole entry, looked up): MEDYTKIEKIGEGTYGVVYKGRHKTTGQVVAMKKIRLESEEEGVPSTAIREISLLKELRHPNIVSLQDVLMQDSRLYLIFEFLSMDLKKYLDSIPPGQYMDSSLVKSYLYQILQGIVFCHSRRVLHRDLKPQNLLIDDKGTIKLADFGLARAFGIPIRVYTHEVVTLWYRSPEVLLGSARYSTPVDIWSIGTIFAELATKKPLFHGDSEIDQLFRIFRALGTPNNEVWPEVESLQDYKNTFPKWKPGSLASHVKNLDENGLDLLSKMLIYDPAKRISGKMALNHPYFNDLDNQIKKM
Chain of Cyclin-dependent kinase 1/cyclin B1 (Homo sapiens) (P14635 whole entry, looked up): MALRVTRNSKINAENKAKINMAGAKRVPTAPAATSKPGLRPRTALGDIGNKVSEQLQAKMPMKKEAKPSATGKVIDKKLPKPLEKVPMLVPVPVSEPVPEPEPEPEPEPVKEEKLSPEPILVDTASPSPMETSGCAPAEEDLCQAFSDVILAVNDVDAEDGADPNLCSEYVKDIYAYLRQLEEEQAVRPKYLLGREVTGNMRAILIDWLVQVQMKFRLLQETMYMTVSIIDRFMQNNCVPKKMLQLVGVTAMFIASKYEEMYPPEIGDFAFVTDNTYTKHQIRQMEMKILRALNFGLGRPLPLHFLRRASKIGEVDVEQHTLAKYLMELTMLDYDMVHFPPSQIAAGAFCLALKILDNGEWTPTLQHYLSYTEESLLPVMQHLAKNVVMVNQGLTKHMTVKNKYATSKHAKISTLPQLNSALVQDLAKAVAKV
Chain of Glycogen synthase kinase-3 alpha (Homo sapiens), P49840 [UNDEFINED MUTATION] (P49840 whole entry, looked up, stated change not applied): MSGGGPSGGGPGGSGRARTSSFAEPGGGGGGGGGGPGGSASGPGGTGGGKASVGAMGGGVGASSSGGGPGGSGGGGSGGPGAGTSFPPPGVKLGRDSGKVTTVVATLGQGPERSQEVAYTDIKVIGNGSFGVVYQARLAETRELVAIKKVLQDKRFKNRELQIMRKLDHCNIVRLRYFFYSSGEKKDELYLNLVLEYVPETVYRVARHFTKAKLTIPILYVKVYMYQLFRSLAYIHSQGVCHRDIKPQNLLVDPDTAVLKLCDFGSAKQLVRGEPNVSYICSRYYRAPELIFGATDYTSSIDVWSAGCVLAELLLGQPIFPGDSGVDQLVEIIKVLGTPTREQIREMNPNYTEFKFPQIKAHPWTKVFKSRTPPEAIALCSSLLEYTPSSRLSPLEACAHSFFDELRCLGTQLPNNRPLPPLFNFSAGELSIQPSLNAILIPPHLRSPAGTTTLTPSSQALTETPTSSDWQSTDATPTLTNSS
Chain of Glycogen synthase kinase-3 alpha (P49840 whole entry): as the sequence (P49840 whole entry, looked up, stated change not applied) above
Chain of Glycogen synthase kinase-3 beta (P49841 whole entry): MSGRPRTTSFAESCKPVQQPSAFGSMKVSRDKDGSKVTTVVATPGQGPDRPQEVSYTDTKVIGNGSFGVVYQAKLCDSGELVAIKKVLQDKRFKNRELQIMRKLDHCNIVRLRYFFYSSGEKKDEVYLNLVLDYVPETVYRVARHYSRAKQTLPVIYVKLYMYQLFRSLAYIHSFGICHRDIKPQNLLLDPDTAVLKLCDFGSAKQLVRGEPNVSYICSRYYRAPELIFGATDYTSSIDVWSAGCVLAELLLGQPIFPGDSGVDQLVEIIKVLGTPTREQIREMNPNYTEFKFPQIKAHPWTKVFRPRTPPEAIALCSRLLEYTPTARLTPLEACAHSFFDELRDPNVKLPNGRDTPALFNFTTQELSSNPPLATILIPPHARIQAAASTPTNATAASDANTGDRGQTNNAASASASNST
Chain of Glycogen synthase kinase-3 beta (Homo sapiens), P49841 [UNDEFINED MUTATION] (P49841 whole entry, looked up, stated change not applied): as the sequence (P49841 whole entry) above

## O=C1NCCC12CCN(c1c(Cl)cncc1-c1cccc3c1sc1ccccc13)CC2
[1]
  Ki: 0.024 µM
[2]
  GI50: 6.35 µM

## Cn1cc2c(-c3cncc(Cl)c3N3CCC4(CCNC4=O)CC3)cccc2n1
[1]
  Ki: 0.052 µM
[2]
  GI50: 5.26 µM

## O=C1NCCC12CCN(c1c(Cl)cncc1-c1cc3ccccc3[nH]1)CC2
[1]
  Ki: 0.156 µM
[2]
  GI50: 6.84 µM

## Cn1ncc2c(-c3cncc(Cl)c3N3CCC4(CCNC4=O)CC3)cccc21
[1]
  Ki: 0.458 µM
[2]
  GI50: 27.7 µM

## O=C1NCCC12CCN(c1c(Cl)cncc1-c1csc3ccccc13)CC2
[1]
  Ki: 0.021 µM
[2]
  GI50: 0.35 µM

## COc1ccc(-c2cncc(Cl)c2N2CCC3(CCNC3=O)CC2)c2ccccc12
[1]
  Ki: 0.026 µM
[2]
  GI50: 33.2 µM

## Cc1ccc(-c2cncc(Cl)c2N2CCC3(CCNC3=O)CC2)c2ccccc12
[1]
  Ki: 0.022 µM
[2]
  GI50: 0.71 µM

## CC(C)(C)OC(=O)N1CCC(n2cc(-c3cncc(Cl)c3N3CCC4(CCNC4=O)CC3)cn2)CC1
[1]
  Ki: 0.7 µM
[2]
  GI50: 12.2 µM

## O=C1NCCC12CCN(c1c(Cl)cncc1-c1cc3ccccc3s1)CC2
[1]
  Ki: 0.014 µM
[2]
  GI50: 0.58 µM
[3]
  inhibition: inactive
[4]
  inhibition: inactive
[5]
  inhibition: inactive
[6]
  inhibition: inactive
[7]
  inhibition: inactive
[8]
  inhibition: inactive
[9]
  inhibition: inactive
[10]
  inhibition: inactive
[11]
  inhibition: inactive
[12]
  inhibition: inactive
[13]
  inhibition: inactive
[14]
  inhibition: inactive
[15]
  inhibition: inactive
[16]
  inhibition: > 50%
[17]
  inhibition: > 50%
[18]
  inhibition: > 50%
[19]
  Ki: 0.043 µM
[20]
  Ki: 0.018 µM
[21]
  Ki: 0.134 µM
[22]
  GI50: 5.81 µM
[23]
  GI50: 2.69 µM
[24]
  GI50: > 50 µM
[25]
  GI50: 42.7 µM
[26]
  GI50: 29.3 µM
[27]
  GI50: > 50 µM
[28]
  GI50: 17.6 µM
[29]
  GI50: > 50 µM
[30]
  GI50: 34.2 µM
[31]
  GI50: 17.4 µM
[32]
  GI50 at 72 h: 35 µM
[33]
  IC50: 16.6 µM
[34]
  GI50: 17.9 µM

## O=C1NCCC12CCN(c1c(Cl)cncc1-c1cn(S(=O)(=O)c3ccccc3)c3ccccc13)CC2
[1]
  Ki: 0.645 µM
[2]
  GI50: 28.4 µM

## O=C1NCCC12CCN(c1c(Cl)cncc1-c1cnn(Cc3ccccc3)c1)CC2
[1]
  Ki: 0.346 µM
[2]
  GI50: 5.34 µM

## Cn1cc(-c2ccc(-c3cncc(Cl)c3-n3ccc(C(N)=O)c3)cc2)cn1
[1]
  Ki: 1.09 µM
[2]
  GI50: 9.58 µM

## O=C1NCCC12CCN(c1c(Cl)cncc1-c1cccc3c1oc1ccccc13)CC2
[1]
  Ki: 0.016 µM
[2]
  GI50: 6.68 µM

## O=C1NCCC12CCN(c1c(Cl)cncc1-c1c[nH]c3ncccc13)CC2
[1]
  Ki: 0.05 µM
[2]
  GI50: 7.82 µM

## O=C1NCCC12CCN(c1c(Cl)cncc1-c1cnn(-c3ccccc3)c1)CC2
[1]
  Ki: 0.042 µM
[2]
  GI50: 0.84 µM
